The data set can be described thus: Toxicity liver stage against HepG2, at 10uM. It counts as cell-based. On the set-up: test concentration 10 uM, cell line HepG2-A16-CD81EGFP. The following applies: human, HepG2-A16-CD81EGFP cells; read-out: INHIBITION
The gist of the method:
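Uninfected HepG2-A16-CD81EGFP cells, 3 × 10^3 per well, 1536-well, plated on prespotted compound at 10 μM final, parasite-free screening media added to match infected plates; puromycin 10 μM positive, DMSO 0.5% negative; run in parallel with 48 h PbLuc assay at 37 °C, 5% CO2; viability by CellTiter-Glo luminescence, normalized to controls.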
As to `CC(C)(C)CC(=O)N1CC[C@@H](CC(=O)O)[C@@H](CCN2CCCCC2)C1`, the cytotoxicity at 10 µM was -1.11%. As for `O=C(NC[C@H]1C[C@@H]2CCN1C[C@@H]2CN1CCCCC1)Nc1ccccc1`, the figure is 10%; as for `CC(=O)c1cccc(NC(=O)c2cnc(N3CCN(C)CC3)nc2C)c1`, 4.28%; as for `O=C1CCNc2ncc(-c3ccc(Cl)cc3)cc2CN1C1CC1`, 9.78%. As for `CC(C)Nc1oc(-c2ccc(S(=O)(=O)N(C)C)o2)nc1C#N`, the figure is -11.6%; as for `CC(C)C1CC(=O)Nc2c1cnn2Cc1ccco1` (stereo not given), 1.27%. As for `Cc1cc(C)n(CCN2CCN(C(=O)c3ccccc3Br)CC2)n1`, the figure is -4.86%; as for `CCc1ccc(CN2CCC3(CC2)C(=O)N(C)CCN3CC)cc1`, -4.13%; as for `Cc1noc(C)c1CN1CCCC2(CCN(C(=O)C3CC3)C2)C1` (stereo not given), 2%. For `COCCN1CCC2(CC1)CN(Cc1cccc(C)n1)C(=O)CO2`, the cytotoxicity at 10 µM was -4.52%.

In the case of `COCCNC(=O)[C@@H]1C[C@H]2[C@H](CCN2c2cc(OC)ncn2)O1`, the cytotoxicity at 10 µM turned out to be 8.56%. In the case of `CCCc1noc(-c2ccc(-n3ncc(C(=O)O)c3C)nc2)n1`, the cytotoxicity at 10 µM was -1.4%. Consider `CS(=O)(=O)N1CCC(C(=O)N2CCC3(CC2)OCCCO3)CC1`, for which the cytotoxicity at 10 µM came out at 1.91%.

With `CN(C)C(=O)[C@H]1C[C@@H]2CCN(C3CCOCC3)C[C@H]2O1`, the cytotoxicity at 10 µM was -4.15%.

Consider `Cc1nn(Cn2ccc(C(=O)N3CCCC3)n2)c(C)c1Cl`, for which the cytotoxicity at 10 µM amounted to 0.748%.

Consider `Cc1nn(C(C)C)c2cnn(CC(=O)N3CCSCC3)c12`, for which the cytotoxicity at 10 µM amounted to 5.86%.

With `CCOCCCNC(=O)c1nn(CC)cc1Cl`, the cytotoxicity at 10 µM was 2.06%. As for `Cc1cc(-c2ccnn2C)nc(C2CCN(S(C)(=O)=O)CC2)n1`, the figure is 0.425%; as for `COCCNc1ccc(CC2CCCN(C3CCOCC3)C2)nn1` (stereo not given), 6.38%. As for `CO[C@@H]1CCC[C@@H](NC(=O)CCCn2cncn2)[C@H]1O`, the figure is 7.87%; as for `CCN1CCCC(O)(c2nc(C)c(CCOc3ccccc3F)s2)CC1` (stereo not given), -32.1%; as for `O=C(c1cc(C2CCCN(Cc3ccccn3)C2)no1)N1CCCC1` (stereo not given), -18.9%. As for `COCCOCC(=O)N1C[C@@H]2CC[C@H](Oc3ccccc3)[C@@H]2C1`, the figure is -27.9%. As to `c1ccc(-c2nnc(C3CCCN(CC4CCCCC4)C3)o2)nc1` (stereo not given), the cytotoxicity at 10 µM was -28.5%. As for `CN(C)C(=O)C1CN(Cc2nccs2)CCN(S(C)(=O)=O)C1` (stereo not given), the figure is 0.325%; as for `CCC(CC)C(=O)NC1CCCc2nc(N3CCOCC3)ncc21` (stereo not given), 4.99%; as for `Cc1cccc(N2Cc3c(NC4CCCC4)ncnc3N(C)CC2=O)c1`, 10.3%. As for `CC(O)c1cn(Cc2ccc(Cl)cc2Cl)nn1` (stereo not given), the figure is 15.5%; as for `CC(NCC1(N(C)C)CCOCC1)c1ccc(S(C)(=O)=O)cc1` (stereo not given), -3.27%; as for `CCN(CC)S(=O)(=O)NCC1Cc2ccccc2O1` (stereo not given), 0.477%. As for `Cc1ccc(C(=O)NCCNCC2CNc3ccnn3C2)cc1` (stereo not given), the figure is 7.41%; as for `CCS(=O)(=O)CCSc1cccc(C#N)c1`, -3.24%.

Turning to `Cc1ccc(C(=O)NC2CCN(Cc3noc(C(C)C)n3)CC2)s1`, the cytotoxicity at 10 µM was -10.7%. For `CN1CCCN(C(=O)c2cnsn2)c2cc(F)ccc21` the value was -4.03%. As for `Cn1nnc2cc(C(=O)NS(=O)(=O)c3cccc(C#N)c3)ccc21`, the figure is -6.29%.

For `O=C1OCCN1c1cccc(CNCc2cc(F)ccc2F)c1`, the cytotoxicity at 10 µM was determined as 25.3%. For `COCCOCC(=O)Nc1nc2c(OC)cc(F)cc2s1` the value was -1.29%. As for `Cc1cc(C(C)NC(=O)c2c[nH]c(=O)c(Cl)c2)c(C)o1` (stereo not given), the figure is 12.5%.

On to `CC(c1cc(F)ccc1F)N1CCN(C(=O)c2ccc(=O)[nH]c2)CC1` (stereo not given), for which the cytotoxicity at 10 µM came out at 5.94%. For `O=C1CCN(CCS(=O)(=O)c2ccc(Cl)cc2)CCN1` the value was -8.48%. For the molecule `COc1ncccc1NC(=O)N1CCC(CNC(C)=O)CC1`, the cytotoxicity at 10 µM stood at 3.61%. For `CCOC(=O)NC(CNC(=O)c1ncccn1)CC(C)C` (stereo not given) the value was -4.92%. As to `Cc1occc1C(=O)Nc1ccnc(OC2CCOC2)c1` (stereo not given), the cytotoxicity at 10 µM was -12.8%. Consider `Cn1ncc2c1C(COCC1CC1)CN(c1ncc(F)cn1)C2` (stereo not given), for which the cytotoxicity at 10 µM was found to be 12.1%.

Turning to `O=C([C@H]1CCCO1)N1CCC2(CC1)Cc1ccccc1CNC2=O`, the cytotoxicity at 10 µM was -101%.

`CC(C)N(C)C(=O)Cn1ncc(N(C)CCc2ccccc2)cc1=O`: the cytotoxicity at 10 µM amounted to 0.562%. As for `CC(=O)c1cc(CC(=O)N2CCCC2c2nc(C(C)C)no2)cs1` (stereo not given), the figure is 3.07%; as for `CCN1CC2(CCN(C(=O)c3nc4cc(C)ccn4c3F)CC2)CC1=O`, 12.3%; as for `Cc1ncc(CN(C)C2CCCN(CCc3ccccc3)C2)n1C` (stereo not given), -4.17%. For `Cc1ccncc1C(=O)N1C[C@@H]2CN(c3ncccn3)C[C@]2(C(=O)O)C1` the value was 2.36%. For `Cc1c[nH]c(CN2CC[C@@]3(O)CCN(C(=O)C4CCCC4)C[C@H]3C2)n1` the value was 3.11%; for `CCC[C@H]1CN(CCOC)C[C@@H]1NC(=O)Cn1cc(C)cn1`, 4.83%.

On to `O=C(O)CCc1cc2n(n1)CCN(Cc1cnc(N3CCCC3)nc1)C2`, for which the cytotoxicity at 10 µM is -1.89%. For `CS(=O)(=O)N1CC[C@]2(O)CCN(CCCC(=O)c3ccccc3)C[C@@H]2C1` the value was -8.86%; for `Cc1oncc1S(=O)(=O)N1CCCC(C)(Cc2ccc3c(c2)OCO3)C1` (stereo not given), 1.3%; for `COCCc1noc(CNC(=O)C2CC(=O)N(C(C)(C)C)C2)n1` (stereo not given), 3.77%.

For the molecule `O=C(c1ccnc(N2CCOC(C(F)(F)F)C2)c1)N1CCCC1` (stereo not given), the cytotoxicity at 10 µM was -3.5%. Turning to `CN(C)Cc1ccc(C2CCCCN2C(=O)c2cccnn2)cc1` (stereo not given), the cytotoxicity at 10 µM is -3.29%. On to `CCOc1ccccc1N1CCN(c2nnc(C)o2)CC1`, for which the cytotoxicity at 10 µM is -10.9%.

`COc1cc(C(=O)N2CCC(O)(CN3CCOCC3)C(C)(C)C2)ccn1` (stereo not given): the cytotoxicity at 10 µM is -9.61%. For `O=C(NC1CCOCC1)C1CC(=O)N(Cc2ccccn2)C1` (stereo not given) the value was -0.0985%. As for `CN(CC1CCCO1)c1nc(-c2cccnc2)nc2c1CCNCC2` (stereo not given), the figure is -4.68%; as for `C/C=C(\C)CN1CCCn2nc(CNC(=O)C3CCC3)cc2C1`, 4.92%; as for `COc1ccc(-n2ncc(C(C)NCc3cnc(SC)nc3)c2C)cc1` (stereo not given), 0.423%.

Take `CC(C)n1cnnc1CN(C)C(=O)c1ccccc1N1CCOCC1`: the cytotoxicity at 10 µM stood at 1.47%. As for `O=C(Cc1cccnc1)N1CCC(OCc2ccccc2)CC1`, the figure is -1.96%; as for `CC(=O)N1CCCn2nc(CNS(=O)(=O)N3CCCCCC3)cc2C1`, 3.74%; as for `c1ccc(CN2CCN(c3ccc4nncn4n3)CC2)nc1`, -1.1%. For `CN(Cc1cnn(C)c1)C(=O)CN1CCCC(Cn2cncn2)C1` (stereo not given) the value was -0.808%. For `CNc1nc(CNC(=O)Nc2cccc(-n3ccc(C)n3)c2)cs1` the value was -15.7%. For `O=C(NCCNc1ccccn1)N1CCC(O)CC1`, the cytotoxicity at 10 µM was -8.66%. For `CCOC(=O)c1sc2ccsc2c1CNS(C)(=O)=O` the value was -12%; for `CCOCCCNC(=O)Nc1ccc(F)c(C(N)=O)c1`, -16.9%. For `Cc1nccn1C1CCCN(C(=O)Cc2cn3ccccc3n2)C1` (stereo not given) the value was -20.9%; for `CCC(CNC(=O)Nc1cnn(CC)c1)N1CCc2ccccc2C1` (stereo not given), 4.72%; for `COc1c(C2CCCN2C(=O)c2ccc(C#N)cc2)c(C)nn1C` (stereo not given), -1.72%.

As to `COc1ccc(C2=CCN(C(=O)C3CCCN(C(N)=O)C3)CC2)cc1` (stereo not given), the cytotoxicity at 10 µM is -10.1%. On to `CNc1cc(N2CCCC2CNCc2cnc(C)cn2)ncn1` (stereo not given), for which the cytotoxicity at 10 µM was -4.51%. For the molecule `Cc1noc2ncc(C(=O)N3CCCC3c3cnn(C)c3)cc12` (stereo not given), the cytotoxicity at 10 µM is -6.2%. In the case of `Cn1ccnc1CN1CCCC1c1noc(C2CC2)n1` (stereo not given), the cytotoxicity at 10 µM worked out at 0.265%. For `COCCNC(=O)NCCc1ccn(-c2ccccc2)n1` the value was -0.0722%.

Consider `Cc1cnn(CC2CCCN2C(=O)c2ccc3cc[nH]c3c2)c1` (stereo not given), for which the cytotoxicity at 10 µM worked out at 0.409%. For `O=C(c1ccnc(C2CCNCC2)c1)N1CCCC1` the value was 3.69%; for `COc1cccc(C(=O)N2CCOCC2CN(C)C)c1OC` (stereo not given), -4.03%; for `CN(C)CCN1CCN(Cc2cccs2)Cc2cccnc21`, -3.24%.

Regarding `O=C(c1ccncc1)N1CCN(Cc2cccnc2)c2ncccc2C1`, the cytotoxicity at 10 µM was -1.16%. For `CNC(=O)[C@@H]1C[C@H]2CN(C(=O)c3ccco3)C[C@H]2N1C`, the cytotoxicity at 10 µM was -2.85%. For `Cc1nn(C)c(C)c1S(=O)(=O)N1CC[C@@H]2O[C@@H](C)C[C@H]2C1` the value was 7.15%; for `COc1ccc(CN2CCn3cc(Cn4cccn4)nc3C2)cc1`, 13.4%. Turning to `CN1C(=O)C[C@H]2[C@H]1CCN2Cc1cccc(C#N)c1`, the cytotoxicity at 10 µM is -75.6%.

`O=C(NCc1ccccc1F)C1=NOC2(CCNC2)C1` (stereo not given): the cytotoxicity at 10 µM turned out to be 3.23%.

As to `Cc1ccc(CN2CC[C@H]3CO[C@H](CN4CCCC4)[C@H]3C2)o1`, the cytotoxicity at 10 µM was -115%. For `O=C(CC1[C@H]2CN(Cc3ccsc3)C[C@@H]12)N1CCCC1` (stereo not given in full) the value was -1.16%; for `O=C1NCC2=Nc3ccccc3NC(c3ccccc3)C12` (stereo not given), 1.14%.

On to `CCCSCC(=O)N1C[C@@H]2CC[C@H]1CN(Cc1cccnc1)C2`, for which the cytotoxicity at 10 µM came to 1.64%.
